Compound activity (PubChem)
core dimer inh: inhibitors of HCV core protein dimerization, primary screen, biochemical, TR-FRET, high-throughput. TR-FRET GST/Flag-core106 dimerization, 1536-well. inhibition, % at 5 µM. 300,000 compounds, 0.33% hits. AID 1899, 2009;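 active = inhibition above the mean of all tested compounds plus 3 SD, set per screening campaign, cut at about 45% in these data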
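Assay system: Tagged HCV core106 pair (GST and Flag) | Buffer or medium: KF-containing HEPES buffer, pH 7.45, DTT, CHAPS, BSA | Also added: Eu donor and XL665 acceptor anti-tag antibodies | Dosing: One concentration, 5 µM, in 0.5% DMSO | Timing: 4 h at 22.5 °C | Technique: TR-FRET 671 and 617 nm emission | Repeats: Singlicate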
GC-A act: GC-A stimulated cGMP production enhancers – HEK293 GC-A cells, cGMP TR-FRET, EC30 ANP, primary screen; Atrial natriuretic peptide receptor 1 (Homo sapiens), P16066; 0% at EC30 ANP, 100% saturating ANP; activation, % at 10 µM; 370,000 compounds, 0.14% hits; in the data active = activation above about 40%
ARFGAP1 inh: inhibitors of rat ARFGAP1 GAP activity, primary screen, biochemical, fluorescence polarization, GDP tracer; Arfgap1-stimulated ARF1 GTP hydrolysis, GDP FP detection; ADP-ribosylation factor GTPase-activating protein 1 (Rattus norvegicus), Q62848; inhibition, % at 16.5 µM; AID 651572, 2012; 360,000 compounds, 0.26% hits;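 active = inhibition above a per-plate limit, mean inhibition of low control wells plus 3 SD, cut at about 25% in these data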
Target sequence (Q62848 1-136 limits assumed): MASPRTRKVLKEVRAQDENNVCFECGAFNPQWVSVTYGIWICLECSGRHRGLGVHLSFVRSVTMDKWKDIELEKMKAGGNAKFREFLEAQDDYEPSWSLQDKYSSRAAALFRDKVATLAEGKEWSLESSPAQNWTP
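Repeats: one replicate per compound; assay system: rat Arfgap1 catalytic domain, aa 1-136; times: enzyme reaction 120 min at 25 °C after 20 min preincubation; detection: FP of antibody-bound GDP Alexa 633 tracer, ex 620/em 688 nm; benchmarks: high control wells lacking Arfgap1, low control full reaction with DMSO; reagent: human ARF1(Δ1-17)-GTP substrate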
Fh CTSL1 inh: Fasciola hepatica cathepsin L1 inhibitors, primary screen, counter-screen for PFM18AAP inhibitor project, biochemical, QFRET, fluorogenic peptide substrate | recombinant F. hepatica cathepsin L1, Z-Leu-Arg-MCA fluorescence | inhibition, % at 5.96 µM | 300,000 compounds, 0.49% hits;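 active = inhibition above the mean of all tested compounds plus 3 SD, set per screening campaign, cut at about 17% in these data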
NPR2 activator: human GC-B receptor activators, primary screen, HEK293 GC-B cells, cGMP TR-FRET, EC30 CNP | 370,000 compounds, 0.11% hits | activation, % at 10 µM | AID 1920062, 2024 | 0% at EC30 CNP, 100% saturating CNP;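 active = activation at 10 µM reaching about 35% in either raw or pattern-adjusted values, limit read from the data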
ASAP1 inh: inhibitors of human ASAP1 ArfGAP activity, primary screen, biochemical, fluorescence polarization. Arf-GAP with SH3 domain, ANK repeat and PH domain-containing protein 1 (Homo sapiens), …. AID 624377, 2012. inhibition, % at 16.5 µM. 360,000 compounds, 0.19% hits. ASAP1-stimulated ARF1 GTP hydrolysis, GDP FP detection; in the data active = inhibition above about 25%
Hits are given with their value; i = inactive; nt = no result shown. A selection: hits, their analogues and other compounds. The true share with any hit is near 1.2%.

SMILES	core dimer inh	GC-A act	ARFGAP1 inh	Fh CTSL1 inh	NPR2 activator	ASAP1 inh
O=C1C(NS(=O)(=O)c2ccc(Br)cc2)=C(N2CCCCC2)C(=O)c2ccccc21	i	i	i	i	i	i
CC1(C(=O)Nc2ccc(F)cc2F)CCN1C(=O)Cc1ccccc1Cl (stereo not given)	nt	i	i	nt	i	i
C=CCn1c(SCC(=O)c2ccc(CNC(C)=O)o2)nc2scc(C3CC3)c2c1=O	48	i	i	i	i	i
COC(=O)CS(=O)(=O)c1nnc([C@H](Cc2ccccc2)NC(=O)OC(C)(C)C)o1	i	i	i	24	i	i
CC1(C(=O)NC(=S)NNC(=O)c2ccncc2)CCCCC1	i	i	i	i	i	i
COc1ccc(NC(=O)c2cc(S(=O)(=O)N3CCc4ccccc43)cn2C)cc1	i	i	i	i	i	i
N/C(CSc1ccc(Cl)cc1)=N\NC(=O)c1ccncc1	i	i	i	20	i	i
CC(C)C[C@H](NC(=O)C1(c2ccccc2)CCN(C(=O)OC(C)(C)C)CC1)C(=O)N1CCC[C@H]1C(=O)O	i	i	i	41	i	i
O=C(CCCSc1ccccc1)Nc1nc(-c2ccco2)c(-c2ccco2)s1	i	i	i	i	i	i
COc1cc2c(=O)[nH]c3cc([N+](=O)[O-])ccc3c2cc1[N+](=O)[O-]	nt	i	i	nt	i	i
COc1cccc(N(CC(=O)NC2CCCCC2)C(=O)c2snc(C(N)=O)c2N)c1	i	i	i	i	i	i
CS(=O)(=O)N1CCC(C(=O)Nc2cc(Cl)ccc2Cl)CC1	i	i	i	i	i	i
Cc1ccc(NC(=O)c2sc(N)nc2-c2ccccc2)cc1C	i	i	i	33.6	i	i
Cc1nc(S(=O)(=O)c2ccc(Cl)cc2)c(NCc2ccccc2)o1	i	i	i	28.0	i	i
COc1cccc(OCc2nc3c4cnn(-c5ccccc5)c4ncn3n2)c1	i	i	i	i	i	i
COc1ccc(OC)c2sc(N(CCCN(C)C)C(=O)CCS(=O)(=O)c3ccccc3)nc12	i	i	i	37	i	i
Cc1ccc(C(=O)C(NC(=O)c2ccco2)Nc2sc3c(c2C(N)=O)CCCC3)cc1 (stereo not given)	66	nt	nt	i	nt	nt
CCN(CC)S(=O)(=O)c1ccc(NC(=O)Nc2cccc(C(F)(F)F)c2)cc1	i	i	i	i	i	i
CC(C)CC(NC(=O)/C(=C/c1ccco1)NC(=O)c1ccc(Br)o1)C(=O)O (stereo not given)	i	i	i	23	i	i
Cc1ccc2[nH]cc(C(=O)CN3CCN(C)CC3)c2c1	i	i	i	i	i	i
COc1ccc(-c2nc3c(-c4ccccc4)cnn3cc2C)cc1F	i	i	i	20	i	i
Cc1ccc(-c2cc(C(=O)NCc3ccco3)c3ccccc3n2)o1	66	i	i	i	i	i
COc1ccccc1N=Cc1nc(-c2ccccc2)oc1OC(C)=O	i	i	i	17	i	i
O=C(CN(Cc1ccccc1F)C(=O)c1csnn1)NC1CCCCC1	i	i	i	i	i	i
C1CCN(c2nc(N3CCCCC3)nc(N3CCNCC3)n2)CC1	i	i	i	i	i	i
NC(=O)c1c(NC(=O)CSc2nnc(-c3ccco3)n2-c2ccccc2)sc2c1CCC2	72	i	i	i	i	i
Cc1ccc(Cl)cc1N1CCN(C(=O)CSc2ccsc2[N+](=O)[O-])CC1	57	i	i	i	i	i
O=[N+]([O-])CC(=Nc1ccc(Cl)cc1)N/N=C\c1oc(O)c2ccccc12	61	i	i	i	i	i
COc1cccc(C(=O)Nc2cc(NC(=O)c3ccco3)ccc2OC)c1	i	i	i	i	i	i
O=C(O)Cc1cccc2ccccc12	nt	i	i	nt	i	i
